Reference: ChEMBL document CHEMBL1122293, “Synthesis, evaluation of chemical reactivity, and murine antineoplastic activity of 2-hydroxy-5-(3,4-dichlorophenyl)-6,7-bis(hydroxymethyl)-2,3-dihydro-1H- pyrrolizine bis(2-propylcarbamate) and 2-acyloxy derivatives as potential water-soluble prodrugs” (J Med Chem, 1983)
In brackets after ≈: the same amount, converted by molar mass.

Experiments:
B16 [1] = assay: No. of cures on day 60 at 10 mg/kg (ip) against B16 melanocarcinoma in mice; type: functional, Mus musculus
Outline: (§1)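 Female BDF1 mice given ip 0.5 mL of tumor brei (1.0 g tissue per 10 mL). Nine daily ip doses beginning 24 h later, as Klucel suspensions or a water/Tween-80 suspension. Acute toxicity scored day 5; survival read day 60. Cures counted per 10-animal group at day 60; weight difference reported as treated minus control (g).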

B16 [2] = assay: No. of cures on day 60 at 20 mg/kg (ip) against B16 melanocarcinoma in mice; type: functional, Mus musculus; outline: as §1
B16 [3] = assay: No. of cures on day 60 at 40 mg/kg (ip) against B16 melanocarcinoma in mice; type: functional, Mus musculus; outline: as §1
B16 [4] = assay: No. of cures on day 60 at 5 mg/kg (ip) against B16 melanocarcinoma in mice; type: functional, Mus musculus; outline: as §1
B16 [5] = assay: No. of cures on day 60 at 80 mg/kg (ip) against B16 melanocarcinoma in mice; type: functional, Mus musculus; outline: as §1
B16 [6] = assay: Median survival time of test animals compared to controls at 10 mg/kg (ip) against B16 melanocarcinoma in mice; type: functional, Mus musculus
Outline: (§2)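 Female BDF1 mice received B16 tumor brei ip (0.5 mL of 1.0 g tissue per 10 mL). From 24 h later they got nine daily ip doses, suspended in Klucel or water/Tween-80. Acute toxicity was assessed on day 5 and survival was evaluated on day 60. The value is median survival as % T/C, with 10 mice per group and a positive control run in parallel.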

B16 [7] = assay: Median survival time of test animals compared to controls at 20 mg/kg (ip) against B16 melanocarcinoma in mice; type: functional, Mus musculus; outline: as §2
B16 [8] = assay: Median survival time of test animals compared to controls at 40 mg/kg (ip) against B16 melanocarcinoma in mice; type: functional, Mus musculus; outline: as §2
B16 [9] = assay: Median survival time of test animals compared to controls at 5 mg/kg (ip) against B16 melanocarcinoma in mice; type: functional, Mus musculus; outline: as §2
B16 [10] = assay: Median survival time of test animals compared to controls at 80 mg/kg (ip) against B16 melanocarcinoma in mice; type: functional, Mus musculus; outline: as §2
B16 [11] = assay: Weight difference at 10 mg/kg (ip)against B16 melanocarcinoma in mice; type: functional, Mus musculus; outline: as §1
B16 [12] = assay: Weight difference at 20 mg/kg (ip) against B16 melanocarcinoma in mice; type: functional, Mus musculus; outline: as §1
B16 [13] = assay: Weight difference at 40 mg/kg (ip)against B16 melanocarcinoma in mice; type: functional, Mus musculus; outline: as §1
B16 [14] = assay: Weight difference at 5 mg/kg (ip)against B16 melanocarcinoma in mice; type: functional, Mus musculus; outline: as §1
B16 [15] = assay: Weight difference at 80 mg/kg (ip) against B16 melanocarcinoma in mice; type: functional, Mus musculus; outline: as §1
P388 [16] = assay: Weight difference at 50 mg/kg (ip)against P388 Lymphocytic Leukemia in mice; type: functional, Mus musculus
Outline: (§3)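 Male CDF1 mice given 6×10^6 leukemia cells ip. Five daily ip doses beginning 24 h later, as Klucel suspension or aqueous solution. Acute toxicity on day 5; survival assessed on day 30. Weight difference reported as treated minus control (g).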

P388 [17] = assay: Weight difference at 6.25 mg/kg (ip)against P388 Lymphocytic Leukemia in mice; type: functional, Mus musculus; outline: as §3
P388 [18] = assay: Median survival time of test animals compared to controls at 100 mg/kg (ip) against P388 Lymphocytic Leukemia in mice; type: functional, Mus musculus
Outline: (§4)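 P388 leukemia cells were inoculated ip into male CDF1 mice. Treatment began 24 h later, given ip as five daily doses, either as a Klucel (hydroxypropylcellulose) suspension or as an aqueous solution. Acute toxicity was assessed on day 5 and results were read on day 30. The value is median survival of treated versus control mice, as % T/C.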

P388 [19] = assay: Median survival time of test animals compared to controls at 12.5 mg/kg (ip) against P388 Lymphocytic Leukemia in mice; type: functional, Mus musculus
Outline: (§5)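 P388 leukemia cells inoculated ip into male CDF1 mice; ip treatment started 24 h later, five daily doses, as Klucel (hydroxypropylcellulose) suspension or aqueous solution. Acute toxicity on day 5. Day-30 median survival of treated versus control mice expressed as % T/C. Weight difference is treated minus control, in grams.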

P388 [20] = assay: Median survival time of test animals compared to controls at 25 mg/kg (ip) against P388 Lymphocytic Leukemia in mice; type: functional, Mus musculus; outline: as §4
P388 [21] = assay: Median survival time of test animals compared to controls at 50 mg/kg (ip) against P388 Lymphocytic Leukemia in mice; type: functional, Mus musculus; outline: as §4
P388 [22] = assay: Median survival time of test animals compared to controls at 6.25 mg/kg (ip) against P388 Lymphocytic Leukemia in mice; type: functional, Mus musculus; outline: as §4
P388 [23] = assay: Log of the tumor cell population at the end of treatment at 100 mg/kg (ip) against P388 Lymphocytic Leukemia in mice; type: functional, Mus musculus
P388 [24] = assay: Log of the tumor cell population at the end of treatment at 12.5 mg/kg (ip) against P388 Lymphocytic Leukemia in mice; type: functional, Mus musculus
P388 [25] = assay: Log of the tumor cell population at the end of treatment at 25 mg/kg (ip) against P388 Lymphocytic Leukemia in mice; type: functional, Mus musculus
P388 [26] = assay: Log of the tumor cell population at the end of treatment at 50 mg/kg (ip) against P388 Lymphocytic Leukemia in mice; type: functional, Mus musculus
P388 [27] = assay: Log of the tumor cell population at the end of treatment at 6.25 mg/kg (ip) against P388 Lymphocytic Leukemia in mice; type: functional, Mus musculus
P388 [28] = assay: Weight difference at 25 mg/kg (ip)against P388 Lymphocytic Leukemia in mice; type: functional, Mus musculus; outline: as §3
P388 [29] = assay: Weight difference at 100 mg/kg (ip)against P388 Lymphocytic Leukemia in mice; type: functional, Mus musculus; outline: as §3
P388 [30] = assay: Weight difference at 12.5 mg/kg (ip)against P388 Lymphocytic Leukemia in mice; type: functional, Mus musculus; outline: as §5
[31] = Water solubility of the compound; type: ADME; conditions: read-out: S
Outline: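 Excess bis(carbamate) (30-60 mg) in 2 mL distilled water, vortexed 10 min, filtered through Teflon wool and diluted. UV absorbance read at 291 nm. Concentration from a linear Beer's law calibration made with a salt standard (r = 0.998).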

Question: Which results are given for CC(C)NC(=O)OCc1c(COC(=O)NC(C)C)c(-c2ccc(Cl)c(Cl)c2)n2c1CC(O)C2 (configuration not stated)?
Answer: Cures (B16 [1]): 0; Cures (B16 [2]): 0; Cures (B16 [3]): 4; Cures (B16 [4]): 0; Cures (B16 [5]): 0; T/C (B16 [6]): 143%; T/C (B16 [7]): 196%; T/C (B16 [8]): 223%; T/C (B16 [9]): 129%; T/C (B16 [10]): 101%; Weight change (B16 [11]): 0.2 g; Weight change (B16 [12]): 0 g; Weight change (B16 [13]): -0.9 g; Weight change (B16 [14]): 0.1 g; Weight change (B16 [15]): -2.4 g; Weight change (P388 [16]): -5.6 g; Weight change (P388 [17]): -2.1 g; T/C (P388 [18]): 166%; T/C (P388 [19]): 147%; T/C (P388 [20]): 145%; T/C (P388 [21]): 150%; T/C (P388 [22]): 140%; Log cell kill (P388 [23]): 2.16; Log cell kill (P388 [24]): 0.62; Log cell kill (P388 [25]): 0.46; Log cell kill (P388 [26]): 0.85; Log cell kill (P388 [27]): 0.08; Weight change (P388 [28]): -3.8 g; Weight change (P388 [29]): -6.3 g; Weight change (P388 [30]): -2.7 g; solubility [31]: 40.2 µM (≈ 20 µg/mL); half-life (Half life was determined): 31 min
